# Measurements from different studies.
# Each line is one published result; the experiments were not run side by side.
# Target: Serine/threonine-protein kinase DCLK2 (DCLK2, Homo sapiens, UniProt Q8N568)
# Residues used in one study (Q8N568 1-766): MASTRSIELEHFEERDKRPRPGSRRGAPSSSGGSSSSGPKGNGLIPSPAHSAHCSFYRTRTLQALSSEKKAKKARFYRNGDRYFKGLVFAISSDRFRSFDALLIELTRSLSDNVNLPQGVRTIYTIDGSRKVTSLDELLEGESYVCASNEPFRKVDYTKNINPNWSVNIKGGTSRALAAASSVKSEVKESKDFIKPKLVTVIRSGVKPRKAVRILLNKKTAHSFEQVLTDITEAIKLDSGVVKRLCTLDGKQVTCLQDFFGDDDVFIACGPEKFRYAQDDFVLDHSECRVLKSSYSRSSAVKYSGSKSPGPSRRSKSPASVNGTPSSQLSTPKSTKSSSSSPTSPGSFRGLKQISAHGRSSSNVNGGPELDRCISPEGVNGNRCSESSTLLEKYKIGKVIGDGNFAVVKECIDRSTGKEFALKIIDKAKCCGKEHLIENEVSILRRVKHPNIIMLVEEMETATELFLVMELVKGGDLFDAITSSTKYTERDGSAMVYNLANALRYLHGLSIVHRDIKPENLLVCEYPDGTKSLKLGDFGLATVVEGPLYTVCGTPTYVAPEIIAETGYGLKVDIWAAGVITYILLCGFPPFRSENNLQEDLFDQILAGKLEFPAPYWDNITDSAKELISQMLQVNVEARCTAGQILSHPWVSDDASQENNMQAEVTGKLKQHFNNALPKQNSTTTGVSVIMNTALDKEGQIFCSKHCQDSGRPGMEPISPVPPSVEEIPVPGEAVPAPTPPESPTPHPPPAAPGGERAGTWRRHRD
Compound,effect on,action,technique,concentration,endpoint,result
COc1cc2ncnc(Nc3ccc(Oc4ccccc4)c(C)c3C)c2cc1OC,enzyme activity,inhibitor,,1 µM,inhibition,3%
CC/C(=N\NC(=O)NCc1cccc(O)c1)c1ccc(O)c(C)c1O,enzyme activity,inhibitor,,0.1 µM,inhibition,-8.9%
CCN(CC)CCNC(=O)c1c(C)[nH]c(/C=C2\C(=O)Nc3ccc(F)cc32)c1C,enzyme activity,inhibitor,,0.3 µM,inhibition,-2%
COc1cc2c(N3CCN(C(=O)Nc4ccc(OC(C)C)cc4)CC3)ncnc2cc1OCCCN1CCCCC1,cell-free assay,,,0.5 µM,remaining signal,103%
Cc1sc(C(=O)NC2COC2)cc1-n1cc(NC(=O)Nc2c(F)cccc2Cl)cn1,enzyme activity,inhibitor,,10 µM,remaining activity,107%
Cc1cc(NC(=O)c2cccc3cc(-c4cccc5[nH]nc(N)c45)ccc23)ccc1F,enzyme activity,inhibitor,,0.1 µM,activity vs control,109%
O=C(Nc1cnn(-c2csc(C(=O)NC3COC3)c2)c1)Nc1c(F)cccc1Cl,enzyme activity,inhibitor,,5 µM,remaining activity,94.3%
O=C1Nc2ccc(Cl)cc2C1=Cc1cc(Cl)c(O)c(Cl)c1,cell-free assay,,,0.5 µM,remaining signal,98%
Nc1cnc(N2CCc3cc(S(=O)(=O)Nc4c(F)cc(Cl)cc4F)cc(N4CCCC4=O)c32)nc1,cell-free assay,,competition with immobilised ligand,1 µM,remaining binding,100%
C[S+]([O-])c1ccc(-c2nc(-c3ccncc3)c(-c3ccc(F)cc3)[nH]2)cc1 (stereo not shown),cell-free assay,,,0.5 µM,remaining signal,99.8%
CS(=O)(=O)NCC[C@H](NC(=O)c1cncc2c1cnn2-c1ccc(F)cc1)c1ccnc(S(C)(=O)=O)c1,cell-free assay,,competition with immobilised ligand,1 µM,remaining binding,100%
CN1CC(Oc2cnc(C#N)cc2-c2ccn3nc(NC(=O)C4CC4)cc3c2)C1,enzyme activity,inhibitor,,1 µM,inhibition,-1%
CNC(=O)Nc1ccc2c(c1)CC[C@@]21OC(=O)N(CC(=O)N(Cc2ccc(F)cc2)[C@@H](C)C(F)(F)F)C1=O,cell-free assay,,competition with immobilised ligand,1 µM,remaining binding,70%
N#CCCc1ccc2c(c1)-c1[nH]c3ccc([N+](=O)[O-])cc3c1CC(=O)N2,cell-free assay,,,0.5 µM,remaining signal,104%
CCS(=O)(=O)c1cc2cc(C[C@@](O)(CC(C)(C)c3ccc(F)cc3C(N)=O)C(F)(F)F)[nH]c2cn1,cell-free assay,,competition with immobilised ligand,1 µM,remaining binding,100%
CC(C)(O)[C@H]1CC[C@H](Nc2ccc3ncc(-c4cccc(C(F)(F)F)c4)n3n2)CC1,enzyme activity,inhibitor,,1 µM,remaining activity,95.3%
Cn1cncc1C1=CN(c2ncnc3[nH]cnc23)CCS1,enzyme activity,inhibitor,radiometric,50 nM,inhibition,12.8%
Cc1ccc(NC(=O)c2ccc(C)c(C(F)(F)F)c2)cc1C#Cc1nn(C2CCC(O)CC2)c2ncnc(N)c12 (stereo not shown),cell-free assay,,,10 µM,remaining signal,102%
Cc1c(NC(=O)c2cc(C(N)=O)nc3cc(F)ccc23)c(C(F)(F)F)nn1Cc1ccc(C(C)(C)C)cc1,cell-free assay,,competition with immobilised ligand,1 µM,remaining binding,83%
CC(C)(C)c1nc(-c2cccc(NS(=O)(=O)c3c(F)cccc3F)c2F)c(-c2ccnc(N)n2)s1,enzyme activity,inhibitor,radiometric,1 µM,remaining activity,77%
COc1ccc2c(c1)O[C@H](c1ccc(OC)c(OC)c1)C[C@@H]2NC(=O)C1(c2ccc3c(c2)OC(F)(F)O3)CC1,cell-free assay,,competition with immobilised ligand,1 µM,remaining binding,98%
Cc1ccc(Nc2nccc(N(C)c3ccc4c(C)n(C)nc4c3)n2)cc1S(N)(=O)=O,enzyme activity,inhibitor,,0.3 µM,inhibition,-2%
